# From the EternaBench riboswitch data
# Tested on: MS2 coat protein
# Assay: apparent Kd, MS2 coat protein; higher = weaker binding; RNA-MaP array; FMN 200 µM where present
# Method in brief: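 Two titrations, one without ligand and one with constant ligand, were run with SNAP-549-labelled MS2 coat protein from 0.7 or 1.5 nM, doubling to 3 µM. The targets were designs transcribed by stalled E. coli RNA polymerase on Illumina sequencing-chip clusters, in 100 mM Tris-HCl pH 7.5, 80 mM KCl, 4 mM MgCl2, BSA, DTT, yeast tRNA and Tween-20. The apparent Kd is the median of filtered per-cluster binding-curve fits, with green signal normalised to red-channel RNA signal and control-cluster median Fmax.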
# [1] = designed as: ON switch for flavin mononucleotide, no ligand
# [2] = ligand present: flavin mononucleotide, designed as: ON switch for flavin mononucleotide
# [3] = designed as: OFF switch for flavin mononucleotide, no ligand
# [4] = ligand present: flavin mononucleotide, designed as: OFF switch for flavin mononucleotide
Sequence,apparent Kd [1],apparent Kd [2],apparent Kd [3],apparent Kd [4]
UUAUUAUUUAUAGGAUAUUGAUGUUUGCUAGUACAAGAAGGAUAAACAUGAGGAUCACCCAUGUAGUUUAAGGUUAGUUUGUUU,38.1 nM,39.4 nM,–,–
GAUCGACAUGAGGAUCACCCAUGUCAGGAUAUCGUCACUGGAGCUUCGGCUCCAGUGACGAGAAGGGACAUAAU,–,–,31.9 nM,44.6 nM
AGUAAGAUGCAGAAGGUGUCAGCGAGAGCUGCGACAUGAGGAUCACCCAUGUACCAGUGAGGGUACAAGGAUAUGCAUCUUACA,243 nM,19.3 nM,–,–
AAAUAGUUAGGAUAUACAUGAGGAUCACCCAUGUGGACUGAUGGCGAUUGAUUCAGUGGUAGAAGGGACUCAAA,–,–,37.4 nM,56.4 nM
GACAGCGACACAGGAUAUGUCAAUUUUACAUGAGGAUCACCCAUGUCCGAAGCAGAAGGGUGAUCGCGCGCAAACUAAGCCAUG,80.5 nM,70.5 nM,–,–
UUGGACGUCGUAGGAUAUGUAGGAUAUUCCUACAUGAGGAUCACCCAUGUUGACAUGGAAGGAGGACAGAAGGACGAUGUCCAU,524 nM,23.3 nM,–,–
UAUAUACAUGAGGAUCACCCAUGUAAGGAUAUGCAUUAUUAUUAUUAUUAUUAUUAUUGCAGAAGGUACAAUAU,–,–,40.7 nM,39.3 nM
UUUGUGUCAGGAUAUCGGGCCAGCAAUACGGUAUGUGGGCACGAGAAGGGACAUGAGGAUCACCCAUGUGCCUU,–,–,14.8 nM,16.4 nM
CUUUCGUGAGGAUAUCAGUAGUAAAUAAAUAAAAUUACUACUGAGAAGGCACAUGAGGAUCACCCAUGUUCCUC,–,–,23.6 nM,144 nM
CAGUACUGAGGAUAUACAUGAGGAUCACCCAUGUGUCCUGGCUAGGAUACUAGCAAAGGUAGAAGGCAGUACUG,–,–,16.6 nM,125 nM
GUAGCAUAAUCAGGAUAUUCAGCGAAUAGAUAGACAUGAGGAUCACCCAUGUGGCGAAAGCCUCGGGAGAAGGGAUAAUGCUAC,168 nM,54 nM,–,–
GCUUGUGGGCAAGGAUAUCCUACGUUGUUCUGGUUCGUGUCUGUCACAUGAGGAUCACCCAUGUGGGAGAAGGUGCAUUUGGUG,–,–,19.7 nM,17.1 nM
AUUAUUUUGUAGAAGGACGACUAUUAAUUUUUCGUAGGAUAUACUAUUUACAUGAGGAUCACCCAUGUUUAAAUGGAACAAUGU,–,–,9.32 nM,10.4 nM
UGUAAGAUGCAGAAGGUGUUAGCUAGAGCUACGACAUGAGGAUCACCCAUGUACUAGAAACAGUACAAGGAUAUGCAUCUUACA,18.3 nM,6.12 nM,–,–
AUGGAUAUCACAGGAUAUGCUAUGGAUACCAUAGCAGAAGGGUGAUCCAUCCUAUGUGAACACAUGAGGAUCACCCAUGUGUCC,98.4 nM,17.9 nM,–,–
GGCAUAAACGAGGAUAUCGAUACGGAAACGUAUCGAGAAGGUGUAACAUGAGGAUCACCCAUGUUCCUCAAGCC,–,–,38.6 nM,39.5 nM
AACCUAAAACAGAAGGCCAGCUACAUGAGGAUCACCCAUGUCGAAUCAUGGAGGAUAUGUUGUUAUUUACUCGCAGAUGAGUGC,28.1 nM,5.51 nM,–,–
CCGUAAGAGCGGACAUGAGGAUCACCCAUGUAAGAGUCAUCCAGAAGGUCAGCGCUAAAUGGAAUGAAGGAUAUGGAGUGGGUC,668 nM,357 nM,–,–
GGUCGUCACAUUAACAUGAGGAUCACCCAUGUAAAAUAACAUGAGGAUAUGCAUCCUAAUUGGAUGCAGAAGGCAUGGACGACC,7.86 nM,6.02 nM,–,–
ACGAAGAUACAGAAGGGUAAAGUAGUUAAUUAUAAGUAGGAAAUGCUCUACAGGAUAUGUUAGACAUGAGGAUCACCCAUGUAC,30.7 nM,13.1 nM,–,–
GAGUUUAAGUUUGUCACUUAGAGAGAGGAUAUGGAAAACUUGACAUGAGGAUCACCCAUGUAUAAUCAGAAGGCUCGAGUACGA,12.1 nM,7.33 nM,–,–

Sequence,apparent Kd [1],apparent Kd [2],apparent Kd [3],apparent Kd [4]
UAAAUUAACAAGAAGGCUAACAUGAGGAUCACCCAUGUUGUACAUGGAUAUAGAGGAUAUUGCUAAUUAUUAUUUAUCAUAAUU,–,–,23.6 nM,18.3 nM
UUAAUUAAUUAAUUGCAGUUACAUGAGGAUCACCCAUGUAUAUAGGAUAUCGUCAGGAAUACUGACGAGAAGGAUAUACUCUGC,–,–,21.6 nM,26.7 nM
GAUCGCCGUGUCAGGAUAUCUUGUGUACCCACGUUAGAGAAGGGACAUGAGGAUCACCCAUGUACCCUGGCUUU,–,–,20.6 nM,20.5 nM
UCUGCCGCCGUGAGGAUAUGCCCAAAAAAACGCGGGCAGAAGGCACAUGAGGAUCACCCAUGUCCCGCGGUUUU,–,–,19.5 nM,34.1 nM
GCGUCAGAAUUAAUUGUGACAGACAGAAGGCAAUAGUAUGUGUCCGACAUGAGGAUCACCCAUGUUGAGGAUAUGUCUUGACGC,–,–,4.76 nM,5.87 nM
GGUGGUGAGCAAGGAUAUCGCCACUGCGUGACCUCACAACGGAUACAUGAGGAUCACCCAUGUGGCGAGAAGGUGCGGGAACGG,–,–,29.4 nM,44 nM
GCAGCACAGUUUUACAUGAGGAUCACCCAUGUCGAUUGUUAUGAGGAUAUGCAUCGUAUGAAGAUGCAGAAGGCAUUGUGCUGC,6.96 nM,5.5 nM,–,–
GAUACGUCAGGAUAUCUGAUGUCUAACUUCGGUUAGACAUCAGAGAAGGGACAUGAGGAUCACCCAUGUAUCAA,–,–,42.6 nM,56.7 nM
UGUUUUUUGGGAGGAUAUGUAAAUUUAAACAUGAGGAUCACCCAUGUGGAUCACCCAUGUAGAUAAUAGAAGGCCCUUUUUUUU,–,–,55.3 nM,36.5 nM
AGUUACAUGAGGAUCACCCAUGUGUAUAGGGCAACCUAUAGACAGGAUAUCCGGCAUGCGGCCUAGGAGAAGGGUCAAAGAAGA,91.5 nM,429 nM,–,–
GGCUGGCAGCUAGGAUAUGGGCGGUCACAUGAGGAUCACCCAUGUCAACAUCAAAACCAGAUUAACCAGAAGGAGCUGCGGAUU,32.7 nM,502 nM,–,–
GUGCGGUCAGGAUAUGCAUGGCGGGACUUGCGUCGUGGCGUGGAGAAGGGACAUGAGGAUCACCCAUGUGGAGC,–,–,51.4 nM,54.2 nM
ACAUGAGGAUGAGGAUAUUCAUACAUGAGGAUAGAAGAAGGCAUACAUGAGGAUCACCCAUGUAUACACAUGAGGAUCGCCCAU,–,–,37.1 nM,47.3 nM
CGCGAAAACAUAGGAUAUUGAUACAUGAGGAUCACCCAUGUCAACCAUGAAGCUCGAAUUGUUGACAAGAAGGAUGAGGUCGCG,77.1 nM,57.2 nM,–,–
AAAACAUGAGGAUCACCCAUGUAAAGAUCGGUCGAUCAAGGUGAGGAUAUACAAAACUUGAUGGAGUAGAAGGCACUGGGUUGA,384 nM,201 nM,–,–
GGGUACAUCGGAGGAUAUCAUGUAAAUACAUGAGGAUCACCCAUGUCGAUGGAGACAUCGGAGAUUGAGAAGGCCGCUGUACCG,176 nM,9.92 nM,–,–
AGCUAGUCAGGAUAUACGAACAUGUCAAAAGACGUGAAAGGACAUGAGGAUCACCCAUGUAGAAGGGACUAGCA,–,–,21.4 nM,46.9 nM
AGAGCGAUAGGAUAUACAUGAGGAUCACCCAUGUUAAAAGUGGAAUCCUUGGACGCAUGUAGAAGGAUUGCGCC,–,–,49.7 nM,94.2 nM
CAGAUUUGCUAGAAGGGUGACAUGAGGAUCACCCAUGUGCGGGCAGACCUAUCUUCAUGCCCGCCACAGGAUAUAGCAAUUUGC,36.6 nM,17.9 nM,–,–
GUCAGCUCGUCAGGAUAUACAUGAGGAUCACCCAUGUGAUCAAUAGCAGCUUCGGCUGCAUUAAUGUAGAAGGGACGAGCUGAU,–,–,267 nM,69.2 nM
GGUACUCAAAGAGUACCAAAACGAACAUGAGGAUCACCCAUGUAGGAUAUGCUACUCAAAGAGUAGCAGAAGGACAUGUGCAGA,–,–,29.6 nM,149 nM
